The values below come from ChEMBL document CHEMBL3627597, “Synthesis of Fluorine-Containing Phosphodiesterase 10A (PDE10A) Inhibitors and the In Vivo Evaluation of F-18 Labeled PDE10A PET Tracers in Rodent and Nonhuman Primate” (J Med Chem, 2015).

Assay [1] addresses 3',5'-cyclic-AMP phosphodiesterase 4B (Homo sapiens, UniProt Q07343). Put plainly: Inhibition of recombinant human PDE4B assessed as reduction of [3H]-cAMP hydrolysis preincubated for 5 mins followed by [3H]-cAMP addition measured after 20 mins by scintillation proximity assay. In outline:
(§1)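 Recombinant human PDE with [3H]cAMP scintillation proximity assay. Enzyme used at a level within the linear range. Inhibitor (DMSO serial dilutions) plus enzyme held 5 min on ice, then [3H]cAMP added at 1/3 Km (1.48 kBq/mL), 20 min on ice (~30% turnover). Stopped with yttrium silicate SPA beads; settled 1.5 h at rt and counted. IC50 from one-site nonlinear fit, at least two independent runs, ± SD.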
(In general: In a scintillation proximity assay essentially only radioactivity close to the scintillant gives light.)

For assay [2], the species on record is Homo sapiens. Description: Selectivity ratio of IC50 for recombinant human PDE4A to IC50 for recombinant human PDE10A.
For assay [3], the species on record is Homo sapiens. Description: Selectivity ratio of IC50 for recombinant human PDE3A to IC50 for recombinant human PDE10A.
Assay [4] has as its target cGMP-inhibited 3',5'-cyclic phosphodiesterase 3B (Homo sapiens, UniProt Q13370). Put plainly: Inhibition of recombinant human PDE3B assessed as reduction of [3H]-cAMP hydrolysis preincubated for 5 mins followed by [3H]-cAMP addition measured after 20 mins by scintillation proximity assay. The procedure, abridged: as §1
Assay [5] has as its target cAMP and cAMP-inhibited cGMP 3',5'-cyclic phosphodiesterase 10A (Homo sapiens, UniProt Q9Y233). Description: Inhibition of recombinant human PDE10A assessed as reduction of [3H]-cAMP hydrolysis preincubated for 5 mins followed by [3H]-cAMP addition measured after 20 mins by scintillation proximity assay. In outline: as §1
The species entered for assay [6] is Homo sapiens. Description: Selectivity ratio of IC50 for recombinant human PDE3B to IC50 for recombinant human PDE10A.
The target in assay [7] is cGMP-inhibited 3',5'-cyclic phosphodiesterase 3A (Homo sapiens, UniProt Q14432). Put plainly: Inhibition of recombinant human PDE3A assessed as reduction of [3H]-cAMP hydrolysis preincubated for 5 mins followed by [3H]-cAMP addition measured after 20 mins by scintillation proximity assay. The procedure, abridged:
as §1

Assay [8] deals with 3',5'-cyclic-AMP phosphodiesterase 4A (Homo sapiens, UniProt P27815). Put plainly: Inhibition of recombinant human PDE4A assessed as reduction of [3H]-cAMP hydrolysis preincubated for 5 mins followed by [3H]-cAMP addition measured after 20 mins by scintillation proximity assay. In outline:
as §1

Assay [9] is filed under the species Homo sapiens. Put plainly: Selectivity ratio of IC50 for recombinant human PDE4B to IC50 for recombinant human PDE10A.

Chain of cAMP and cAMP-inhibited cGMP 3',5'-cyclic phosphodiesterase 10A (Q9Y233 whole entry): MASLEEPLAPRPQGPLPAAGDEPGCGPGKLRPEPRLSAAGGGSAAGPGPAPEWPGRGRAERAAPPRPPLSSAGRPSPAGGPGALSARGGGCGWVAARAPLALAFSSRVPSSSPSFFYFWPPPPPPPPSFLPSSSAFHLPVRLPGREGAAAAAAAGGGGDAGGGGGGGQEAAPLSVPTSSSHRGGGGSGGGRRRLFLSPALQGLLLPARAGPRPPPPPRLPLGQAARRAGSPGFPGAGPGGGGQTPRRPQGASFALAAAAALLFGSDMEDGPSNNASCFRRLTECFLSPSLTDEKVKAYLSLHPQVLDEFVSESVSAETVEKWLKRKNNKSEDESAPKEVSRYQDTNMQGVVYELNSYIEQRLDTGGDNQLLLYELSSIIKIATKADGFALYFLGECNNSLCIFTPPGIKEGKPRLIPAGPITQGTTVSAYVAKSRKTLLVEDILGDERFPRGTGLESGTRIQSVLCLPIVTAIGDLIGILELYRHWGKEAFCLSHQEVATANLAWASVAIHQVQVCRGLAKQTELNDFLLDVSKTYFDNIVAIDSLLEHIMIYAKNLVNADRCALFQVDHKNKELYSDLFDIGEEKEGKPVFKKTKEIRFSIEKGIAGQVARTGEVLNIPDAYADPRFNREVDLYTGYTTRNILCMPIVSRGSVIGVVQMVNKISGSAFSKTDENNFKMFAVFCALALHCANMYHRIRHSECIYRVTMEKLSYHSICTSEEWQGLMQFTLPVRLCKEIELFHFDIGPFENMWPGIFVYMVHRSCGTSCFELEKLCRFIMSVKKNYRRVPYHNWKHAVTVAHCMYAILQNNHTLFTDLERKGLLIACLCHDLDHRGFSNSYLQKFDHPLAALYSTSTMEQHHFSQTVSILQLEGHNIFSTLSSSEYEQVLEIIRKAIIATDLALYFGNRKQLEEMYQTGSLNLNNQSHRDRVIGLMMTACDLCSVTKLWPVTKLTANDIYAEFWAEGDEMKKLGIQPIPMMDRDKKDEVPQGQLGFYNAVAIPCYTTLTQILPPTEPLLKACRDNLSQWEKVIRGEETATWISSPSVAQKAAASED
Chain of cGMP-inhibited 3',5'-cyclic phosphodiesterase 3B (Q13370 whole entry): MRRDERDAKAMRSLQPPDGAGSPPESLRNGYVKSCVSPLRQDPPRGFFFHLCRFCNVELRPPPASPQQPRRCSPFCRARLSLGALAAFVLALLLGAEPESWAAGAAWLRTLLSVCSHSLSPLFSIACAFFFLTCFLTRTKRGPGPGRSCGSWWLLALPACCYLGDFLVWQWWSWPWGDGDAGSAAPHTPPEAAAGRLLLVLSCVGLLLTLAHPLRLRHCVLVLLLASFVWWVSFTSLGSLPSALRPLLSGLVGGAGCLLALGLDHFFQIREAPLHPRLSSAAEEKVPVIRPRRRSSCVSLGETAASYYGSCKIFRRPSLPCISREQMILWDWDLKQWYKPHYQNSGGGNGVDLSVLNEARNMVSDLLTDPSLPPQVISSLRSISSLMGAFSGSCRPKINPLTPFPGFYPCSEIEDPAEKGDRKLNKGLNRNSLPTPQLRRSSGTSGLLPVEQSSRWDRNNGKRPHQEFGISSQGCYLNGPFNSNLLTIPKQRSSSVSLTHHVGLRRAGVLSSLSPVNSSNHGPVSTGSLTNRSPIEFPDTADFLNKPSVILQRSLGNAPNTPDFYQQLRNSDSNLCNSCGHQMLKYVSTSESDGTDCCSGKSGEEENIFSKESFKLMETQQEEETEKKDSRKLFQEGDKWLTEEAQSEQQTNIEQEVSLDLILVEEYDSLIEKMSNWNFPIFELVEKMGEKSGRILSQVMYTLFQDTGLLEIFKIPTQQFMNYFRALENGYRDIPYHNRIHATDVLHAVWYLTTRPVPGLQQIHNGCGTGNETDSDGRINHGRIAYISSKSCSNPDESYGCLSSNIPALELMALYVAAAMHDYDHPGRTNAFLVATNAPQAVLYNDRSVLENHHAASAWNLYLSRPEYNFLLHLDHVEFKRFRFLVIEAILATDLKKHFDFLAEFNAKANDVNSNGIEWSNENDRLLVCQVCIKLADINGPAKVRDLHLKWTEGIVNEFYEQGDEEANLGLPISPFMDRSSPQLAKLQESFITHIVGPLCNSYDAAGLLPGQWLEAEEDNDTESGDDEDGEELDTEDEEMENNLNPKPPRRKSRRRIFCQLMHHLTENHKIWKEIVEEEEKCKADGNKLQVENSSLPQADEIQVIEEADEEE
Chain of 3',5'-cyclic-AMP phosphodiesterase 4A (P27815 whole entry): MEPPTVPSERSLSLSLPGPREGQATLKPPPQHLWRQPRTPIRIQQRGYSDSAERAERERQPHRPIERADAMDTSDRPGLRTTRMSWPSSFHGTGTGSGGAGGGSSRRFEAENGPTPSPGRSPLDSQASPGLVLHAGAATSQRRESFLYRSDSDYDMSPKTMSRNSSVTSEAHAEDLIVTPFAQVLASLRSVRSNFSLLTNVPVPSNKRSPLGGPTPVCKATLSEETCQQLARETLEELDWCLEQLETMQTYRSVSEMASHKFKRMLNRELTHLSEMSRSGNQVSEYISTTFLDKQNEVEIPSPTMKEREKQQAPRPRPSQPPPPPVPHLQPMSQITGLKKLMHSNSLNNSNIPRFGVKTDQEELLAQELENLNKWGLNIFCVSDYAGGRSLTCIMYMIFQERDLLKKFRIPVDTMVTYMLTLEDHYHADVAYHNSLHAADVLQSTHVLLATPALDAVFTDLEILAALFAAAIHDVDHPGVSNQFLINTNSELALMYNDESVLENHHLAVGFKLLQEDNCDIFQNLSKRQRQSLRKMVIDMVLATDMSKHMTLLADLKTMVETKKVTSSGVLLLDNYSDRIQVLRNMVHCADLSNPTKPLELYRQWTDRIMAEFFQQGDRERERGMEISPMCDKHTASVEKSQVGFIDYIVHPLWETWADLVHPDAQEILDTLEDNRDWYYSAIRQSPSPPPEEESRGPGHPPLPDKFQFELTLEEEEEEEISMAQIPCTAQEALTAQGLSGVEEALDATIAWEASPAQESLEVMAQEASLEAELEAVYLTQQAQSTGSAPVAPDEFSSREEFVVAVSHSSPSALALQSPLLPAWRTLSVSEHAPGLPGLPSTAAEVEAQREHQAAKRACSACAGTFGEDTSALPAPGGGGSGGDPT
Chain of cGMP-inhibited 3',5'-cyclic phosphodiesterase 3A (Q14432 whole entry): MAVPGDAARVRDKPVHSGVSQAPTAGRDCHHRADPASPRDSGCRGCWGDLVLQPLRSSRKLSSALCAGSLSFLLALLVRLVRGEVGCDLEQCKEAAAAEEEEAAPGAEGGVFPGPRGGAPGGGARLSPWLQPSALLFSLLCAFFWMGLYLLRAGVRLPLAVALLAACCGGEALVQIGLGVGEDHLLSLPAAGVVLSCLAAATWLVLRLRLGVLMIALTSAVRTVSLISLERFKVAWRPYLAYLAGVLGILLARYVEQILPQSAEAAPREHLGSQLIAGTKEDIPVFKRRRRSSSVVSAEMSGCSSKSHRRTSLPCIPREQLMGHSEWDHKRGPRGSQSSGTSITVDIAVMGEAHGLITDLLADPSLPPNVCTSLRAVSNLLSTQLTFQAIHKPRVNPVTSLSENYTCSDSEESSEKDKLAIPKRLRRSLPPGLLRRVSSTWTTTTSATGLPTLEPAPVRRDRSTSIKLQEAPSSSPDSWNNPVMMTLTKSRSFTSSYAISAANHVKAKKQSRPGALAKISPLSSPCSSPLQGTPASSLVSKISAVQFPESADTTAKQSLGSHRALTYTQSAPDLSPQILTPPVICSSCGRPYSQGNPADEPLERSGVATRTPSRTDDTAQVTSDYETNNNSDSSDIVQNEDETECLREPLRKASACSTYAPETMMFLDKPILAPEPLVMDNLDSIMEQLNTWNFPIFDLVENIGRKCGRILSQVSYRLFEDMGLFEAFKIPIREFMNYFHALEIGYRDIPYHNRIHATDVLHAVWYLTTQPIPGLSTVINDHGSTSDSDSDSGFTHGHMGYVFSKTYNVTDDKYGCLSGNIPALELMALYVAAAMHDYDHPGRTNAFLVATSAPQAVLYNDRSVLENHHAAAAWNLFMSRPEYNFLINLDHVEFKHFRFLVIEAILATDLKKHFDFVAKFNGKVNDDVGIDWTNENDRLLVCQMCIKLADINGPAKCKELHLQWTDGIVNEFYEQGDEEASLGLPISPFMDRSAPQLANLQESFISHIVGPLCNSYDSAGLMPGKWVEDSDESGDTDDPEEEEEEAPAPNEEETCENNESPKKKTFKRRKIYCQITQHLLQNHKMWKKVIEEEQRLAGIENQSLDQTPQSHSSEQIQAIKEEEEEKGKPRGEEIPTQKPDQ
Chain of 3',5'-cyclic-AMP phosphodiesterase 4B (Q07343 whole entry): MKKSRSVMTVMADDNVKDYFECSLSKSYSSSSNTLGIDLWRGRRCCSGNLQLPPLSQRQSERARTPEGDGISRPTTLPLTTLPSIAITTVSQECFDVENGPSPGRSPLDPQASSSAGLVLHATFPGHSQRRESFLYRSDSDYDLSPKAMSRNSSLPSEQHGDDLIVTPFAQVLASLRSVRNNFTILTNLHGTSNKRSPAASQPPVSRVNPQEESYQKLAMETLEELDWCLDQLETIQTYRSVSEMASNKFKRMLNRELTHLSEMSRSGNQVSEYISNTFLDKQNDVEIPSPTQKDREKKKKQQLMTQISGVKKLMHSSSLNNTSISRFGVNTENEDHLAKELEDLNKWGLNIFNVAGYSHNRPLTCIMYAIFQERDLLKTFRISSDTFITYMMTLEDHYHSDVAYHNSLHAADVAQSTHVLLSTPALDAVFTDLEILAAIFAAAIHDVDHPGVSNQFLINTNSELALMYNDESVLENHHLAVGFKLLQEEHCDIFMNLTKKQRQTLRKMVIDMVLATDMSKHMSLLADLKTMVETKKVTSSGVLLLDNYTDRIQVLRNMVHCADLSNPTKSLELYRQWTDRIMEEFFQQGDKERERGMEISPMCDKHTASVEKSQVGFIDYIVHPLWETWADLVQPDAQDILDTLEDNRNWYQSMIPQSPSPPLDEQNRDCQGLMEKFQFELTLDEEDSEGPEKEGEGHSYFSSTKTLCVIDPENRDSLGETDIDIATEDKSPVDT

`Cn1cc(-c2ccncc2)c(-c2ccc(OCc3cc(F)c4ccccc4n3)cc2)n1`: the IC50 (as a rule, the concentration that inhibits the measured activity by half) worked out at 6420 nM in assay [1]; 103 µM in assay [4]; 0.71 nM in assay [5]; 199 µM in assay [7]; 8.35 µM in assay [8]. Further, the Ratio IC50 in assay [2], in assay [3], in assay [6] and in assay [9] was over 210 throughout.
In the case of `Cn1cc(-c2ccncc2)c(-c2ccc(OCc3cc(COCCF)c4ccccc4n3)cc2)n1`, the IC50 stood at 1770 nM in assay [1]; 4.55 µM in [4]; 0.65 nM in assay [5]; 4.07 µM in [7]; 2.22 µM in assay [8]. In addition, the Ratio IC50 in assay [2], in assay [3], in assay [6] and in assay [9] was over 210 in each case.
In the case of `Cn1ncc(-c2ccncc2)c1-c1ccc(OCc2ccc3cc(F)ccc3n2)cc1`, the IC50 in assay [1] worked out at 760 nM; in [4] it was 151 µM; in assay [5], 0.76 nM; in [7] it was 111 µM; in assay [8] it was 9.73 µM. Further, the Ratio IC50 in [2], in assay [3], in assay [6] and in assay [9] was over 210 in each case.
As to `Cn1cc(-c2ccncc2)c(-c2ccc(OCc3cc(OCCOCCOCCF)c4ccccc4n3)cc2)n1`, the 50% inhibitory concentration (IC50) in assay [1] amounted to 1580 nM; in assay [4], 61.9 µM; in assay [5] it was 0.24 nM; in [7] it was 116 µM; in assay [8], 1.57 µM. The Ratio IC50 in [2], in assay [3], in [6] and in assay [9] was over 210 throughout.
Turning to `Cn1cc(-c2ccncc2)c(-c2ccc(OCc3cc(CF)c4ccccc4n3)cc2)n1`, the IC50 came to 3800 nM in [1]; 5.68 µM in [4]; 0.68 nM in assay [5]; 7.71 µM in assay [7]; 4.09 µM in assay [8]. Also, the Ratio IC50 in assay [2], in assay [3], in [6] and in assay [9] was over 210 throughout.
Consider `Cn1cc(-c2ccncc2)c(-c2ccc(OCc3cc(OCCOCCF)c4ccccc4n3)cc2)n1`, for which the IC50 stood at 900 nM in [1]; 16.2 µM in [4]; 0.27 nM in assay [5]; 22.9 µM in [7]; 1.44 µM in assay [8]. The Ratio IC50 in [2], in assay [3], in [6] and in assay [9] was over 210 throughout.
On to `Cn1ncc(-c2ccncc2)c1-c1ccc(OCc2cc(NCCF)c3ccccc3n2)cc1`, for which the IC50 in assay [1] worked out at 1590 nM; in assay [4] it was 38.3 µM; in assay [5], 0.37 nM; in assay [7] it was 78.8 µM; in [8] it was 12.4 µM. For the same compound, the Ratio IC50 in assay [2], in assay [3], in assay [6] and in assay [9] was over 210 each time.
In the case of `Cn1ncc(-c2ccncc2)c1-c1ccc(OCc2cc(OCCOCCOCCOCCF)c3ccccc3n2)cc1`, the IC50 stood at 1730 nM in assay [1]; 28.1 µM in assay [4]; 0.3 nM in assay [5]; 58.7 µM in assay [7]; 15 µM in [8]. Besides, the Ratio IC50 in [2], in assay [3], in assay [6] and in assay [9] was over 210 each time.
Turning to `Cn1ncc(-c2ccncc2)c1-c1ccc(OCc2cc(OCCF)c3ccccc3n2)cc1`, the IC50 turned out to be 1020 nM in assay [1]; 5.61 µM in assay [4]; 1.16 nM in assay [5]; 3.77 µM in [7]; 3.72 µM in assay [8]. Further, the Ratio IC50 in assay [2], in assay [3], in assay [6] and in assay [9] was over 210 each time.
Turning to `Cn1cc(-c2ccncc2)c(-c2ccc(OCc3ccc4cc(OCCF)ccc4n3)cc2)n1`, the Ratio IC50 in [2], in assay [3], in assay [6] and in [9] was over 210 in each case. The IC50 in assay [5] is 33.5 nM.
For `Cn1cc(-c2ccncc2)c(-c2ccc(OCc3cc(OCCF)c4ccccc4n3)cc2)n1`, the IC50 came out at 1770 nM in assay [1]; 7.76 µM in assay [4]; 0.32 nM in assay [5]; 29.5 µM in assay [7]; 1.01 µM in assay [8]. In addition, the Ratio IC50 in [2], in assay [3], in assay [6] and in [9] was over 210 in each case.
As to `Cn1cc(-c2ccncc2)c(-c2ccc(OCc3ccc4cc(CF)ccc4n3)cc2)n1`, the Ratio IC50 in [2], in assay [3], in [6] and in [9] was over 210 each time. The IC50 in assay [5] was over 76 nM.
With `Cn1cc(-c2ccncc2)c(-c2ccc(OCc3cc(NCCF)c4ccccc4n3)cc2)n1`, the IC50 was determined as 4800 nM in [1]; 3.48 µM in assay [4]; 0.52 nM in assay [5]; 3.74 µM in [7]; 5.97 µM in [8]. The Ratio IC50 in assay [2], in assay [3], in assay [6] and in assay [9] was over 210 in each case.
Turning to `Cn1ncc(-c2ccncc2)c1-c1ccc(OCc2cc(OCCOCCOCCF)c3ccccc3n2)cc1`, the IC50 in assay [1] was determined as 7310 nM; in assay [4] it was 51.8 µM; in assay [5] it was 0.47 nM; in [7] it was 62.2 µM; in assay [8], 8.36 µM. The Ratio IC50 in assay [2], in assay [3], in assay [6] and in [9] was over 210 each time.
For the compound `Cn1cc(-c2ccncc2)c(-c2ccc(OCc3nc4ccccc4cc3OCCF)cc2)n1`, the IC50 in assay [1] came out at 1040 nM; in [4], 19.9 µM; in assay [5], 0.26 nM; in [7], 25.9 µM; in [8], 1.76 µM. Further, the Ratio IC50 in assay [2], in assay [3], in assay [6] and in assay [9] was over 210 each time.
For the compound `Cn1cc(-c2ccncc2)c(-c2ccc(OCc3cc(CCCF)c4ccccc4n3)cc2)n1`, the IC50 was found to be 380 nM in assay [1]; 19.1 µM in assay [4]; 1.8 nM in [5]; 21.9 µM in [7]; 0.46 µM in assay [8]. The Ratio IC50 in assay [2], in [3], in assay [6] and in assay [9] was over 210 throughout.
On to `Cn1ncc(-c2ccncc2)c1-c1ccc(OCc2cc(COCCF)c3ccccc3n2)cc1`, for which the IC50 in [1] is 4240 nM; in assay [4] it was over 1000 µM; in assay [5], 1.12 nM; in [7], 306 µM; in assay [8] it was 4.77 µM. Further, the Ratio IC50 in assay [2], in [3], in assay [6] and in [9] was over 210 in each case.
Consider `Cn1ncc(-c2ccncc2)c1-c1ccc(OCc2cc(OCCOCCF)c3ccccc3n2)cc1`, for which the IC50 in assay [1] amounted to 11600 nM; in assay [4], 50.1 µM; in [5], 0.36 nM; in assay [7], 66.4 µM; in [8] it was 12.3 µM. Besides, the Ratio IC50 in assay [2], in assay [3], in assay [6] and in [9] was over 210 each time.
In the case of `Cn1cc(-c2ccncc2)c(-c2ccc(OCc3cc(-n4cc(CCF)nn4)c4ccccc4n3)cc2)n1`, the IC50 in assay [1] turned out to be 18300 nM; in assay [4] it was 3.56 µM; in [5], 3.07 nM; in assay [7], 4.51 µM; in assay [8] it was 1.57 µM. The Ratio IC50 in assay [2], in [3], in assay [6] and in [9] was over 210 in each case.
`Cn1cc(-c2ccncc2)c(-c2ccc(OCc3ccc4cc(F)ccc4n3)cc2)n1`: the IC50 in assay [1] turned out to be 2550 nM; in [4] it was 23.9 µM; in assay [5] it was 0.29 nM; in assay [7], 38.5 µM; in assay [8], 2.33 µM. Also, the Ratio IC50 in assay [2], in assay [3], in assay [6] and in assay [9] was over 210 in each case.
On to `Cn1cc(-c2ccncc2)c(-c2ccc(OCc3cc(OCCOCCOCCOCCF)c4ccccc4n3)cc2)n1`, for which the IC50 was determined as 10300 nM in assay [1]; 29.6 µM in [4]; 0.33 nM in assay [5]; 144 µM in assay [7]; 9.89 µM in assay [8]. Further, the Ratio IC50 in assay [2], in assay [3], in assay [6] and in [9] was over 210 throughout.
